Measurements taken from ChEMBL document CHEMBL3352416, “Discovery of carbohybrid-based 2-aminopyrimidine analogues as a new class of rapid-acting antimalarial agents using image-based cytological profiling assay” (J Med Chem, 2014).
Active and inactive are the calls of the source. The rule behind the calls is not given here.

Key:
Plasmodium falciparum [1] = experiment: Antimalarial activity against tightly synchronized Plasmodium falciparum HB3 assessed as parasite stage accumulation index at trophozoites stages at 10 uM treated at 18 hrs post-invasion for continuous duration of 36 hrs by automated image mining based cytological profiling assay; format: functional
In short: (§1)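 Tightly synchronized cultures exposed to 10 µM final from 6 hpi (early ring), 18 hpi (late ring) or 30 hpi (mid-trophozoite) for a continuous 36 h. Erythrocytes stained with WGA-AlexaFluor 488, parasite nuclei with DAPI, functional mitochondria with Mitotracker Red CMXRos. Stages (early rings, late rings, trophozoites, schizonts) classified by nuclear spot number and size. Viable parasitaemia and stage accumulation index obtained by automated image analysis.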

Plasmodium falciparum [2] = experiment: Antimalarial activity against tightly synchronized Plasmodium falciparum K1 assessed as parasite stage accumulation index at schizonts stages at 10 uM treated at 30 hrs post-invasion for continuous duration of 36 hrs by automated image mining based cytological profiling assay; format: functional; in short: as §1
Plasmodium falciparum [3] = experiment: Antimalarial activity against tightly synchronized Plasmodium falciparum K1 assessed as parasite stage accumulation index at trophozoites stages at 10 uM treated at 6 hrs post-invasion for continuous duration of 36 hrs by automated image mining based cytological profiling assay; format: functional
Plasmodium falciparum [4] = experiment: Antimalarial activity against tightly synchronized Plasmodium falciparum HB3 assessed as parasite stage accumulation index at early ring stages at 10 uM treated at 6 hrs post-invasion for continuous duration of 36 hrs by automated image mining based cytological profiling assay; format: functional
Plasmodium falciparum [5] = experiment: Antimalarial activity against tightly synchronized Plasmodium falciparum HB3 assessed as parasite stage accumulation index at trophozoites stages at 10 uM treated at 30 hrs post-invasion for continuous duration of 36 hrs by automated image mining based cytological profiling assay; format: functional
Plasmodium falciparum [6] = experiment: Antimalarial activity against tightly synchronized Plasmodium falciparum HB3 assessed as parasite stage accumulation index at late ring stages at 10 uM treated at 18 hrs post-invasion for continuous duration of 36 hrs by automated image mining based cytological profiling assay; format: functional; in short: as §1
Plasmodium falciparum [7] = experiment: Antimalarial activity against tightly synchronized Plasmodium falciparum W2 assessed as parasite stage accumulation index at trophozoites stages at 10 uM treated at 18 hrs post-invasion for continuous duration of 36 hrs by automated image mining based cytological profiling assay; format: functional
Plasmodium falciparum [8] = experiment: Antimalarial activity against Plasmodium falciparum HB3 assessed as reduction in parasite stage accumulation index at 10 uM treated at 42 hrs post-invasion for 24 hrs by automated image mining based cytological profiling assay; format: functional
In short: (§2)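 Tightly synchronized cultures exposed from the 42 hpi mid-schizont point for 24 h to 10 µM final. Host cells stained with wheat germ agglutinin-AlexaFluor 488, parasite nuclei with DAPI and live-parasite mitochondria with Mitotracker Red CMXRos. Infected and viable parasitaemia and stage proportions quantified by automated image mining. Stage accumulation indices and parasitaemia reduction index derived.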

Plasmodium falciparum [9] = experiment: Antimalarial activity against tightly synchronized Plasmodium falciparum HB3 assessed as parasite stage accumulation index at trophozoites stages at 10 uM treated at 6 hrs post-invasion for continuous duration of 36 hrs by automated image mining based cytological profiling assay; format: functional; in short: as §1
Plasmodium falciparum [10] = experiment: Antimalarial activity against tightly synchronized Plasmodium falciparum W2 assessed as parasite stage accumulation index at schizonts stages at 10 uM treated at 18 hrs post-invasion for continuous duration of 36 hrs by automated image mining based cytological profiling assay; format: functional
Plasmodium falciparum [11] = experiment: Antimalarial activity against tightly synchronized Plasmodium falciparum HB3 assessed as parasite stage accumulation index at late ring stages at 10 uM treated at 6 hrs post-invasion for continuous duration of 36 hrs by automated image mining based cytological profiling assay; format: functional; in short: as §1
Plasmodium falciparum [12] = experiment: Antimalarial activity against tightly synchronized Plasmodium falciparum K1 assessed as parasite stage accumulation index at late ring stages at 10 uM treated at 6 hrs post-invasion for continuous duration of 36 hrs by automated image mining based cytological profiling assay; format: functional
Plasmodium falciparum [13] = experiment: Antimalarial activity against Plasmodium falciparum HB3 assessed as increase in schizonts parasite stage accumulation index at 10 uM treated at 42 hrs post-invasion for 24 hrs by automated image mining based cytological profiling assay; format: functional; in short: as §2
Plasmodium falciparum [14] = experiment: Antimalarial activity against tightly synchronized Plasmodium falciparum K1 assessed as parasite stage accumulation index at trophozoites stages at 10 uM treated at 30 hrs post-invasion for continuous duration of 36 hrs by automated image mining based cytological profiling assay; format: functional; in short: as §1
Plasmodium falciparum [15] = experiment: Antimalarial activity against Plasmodium falciparum W2 assessed as reduction in parasite stage accumulation index at 10 uM treated at 42 hrs post-invasion for 24 hrs by automated image mining based cytological profiling assay; format: functional, organism-based; in short: as §2
Plasmodium falciparum [16] = experiment: Antimalarial activity against tightly synchronized Plasmodium falciparum K1 assessed as parasite stage accumulation index at schizonts stages at 10 uM treated at 6 hrs post-invasion for continuous duration of 36 hrs by automated image mining based cytological profiling assay; format: functional; in short: as §1
Plasmodium falciparum [17] = experiment: Antimalarial activity against tightly synchronized Plasmodium falciparum K1 assessed as parasite stage accumulation index at trophozoites stages at 10 uM treated at 18 hrs post-invasion for continuous duration of 36 hrs by automated image mining based cytological profiling assay; format: functional; in short: as §1
Plasmodium falciparum [18] = experiment: Antimalarial activity against Plasmodium falciparum W2 assessed as increase in schizonts parasite stage accumulation index at 10 uM treated at 42 hrs post-invasion for 24 hrs by automated image mining based cytological profiling assay; format: functional, organism-based; in short: as §2
Plasmodium falciparum [19] = experiment: Antimalarial activity against Plasmodium falciparum K1 assessed as reduction in parasite stage accumulation index at 10 uM treated at 42 hrs post-invasion for 24 hrs by automated image mining based cytological profiling assay; format: functional, organism-based; in short: as §2
Plasmodium falciparum [20] = experiment: Antimalarial activity against tightly synchronized Plasmodium falciparum W2 assessed as parasite stage accumulation index at trophozoites stages at 10 uM treated at 6 hrs post-invasion for continuous duration of 36 hrs by automated image mining based cytological profiling assay; format: functional
Plasmodium falciparum [21] = experiment: Antimalarial activity against tightly synchronized Plasmodium falciparum W2 assessed as parasite stage accumulation index at early ring stages at 10 uM treated at 6 hrs post-invasion for continuous duration of 36 hrs by automated image mining based cytological profiling assay; format: functional; in short: as §1
Plasmodium falciparum [22] = experiment: Antimalarial activity against tightly synchronized Plasmodium falciparum HB3 assessed as parasite stage accumulation index at schizonts stages at 10 uM treated at 30 hrs post-invasion for continuous duration of 36 hrs by automated image mining based cytological profiling assay; format: functional
Plasmodium falciparum [23] = experiment: Antimalarial activity against Plasmodium falciparum K1 assessed as increase in schizonts parasite stage accumulation index at 10 uM treated at 42 hrs post-invasion for 24 hrs by automated image mining based cytological profiling assay; format: functional, organism-based; in short: as §2
Plasmodium falciparum [24] = experiment: Antimalarial activity against tightly synchronized Plasmodium falciparum W2 assessed as parasite stage accumulation index at late ring stages at 10 uM treated at 18 hrs post-invasion for continuous duration of 36 hrs by automated image mining based cytological profiling assay; format: functional; in short: as §1
Plasmodium falciparum [25] = experiment: Antimalarial activity against tightly synchronized Plasmodium falciparum W2 assessed as parasite stage accumulation index at schizonts stages at 10 uM treated at 6 hrs post-invasion for continuous duration of 36 hrs by automated image mining based cytological profiling assay; format: functional; in short: as §1
Plasmodium falciparum [26] = experiment: Antimalarial activity against tightly synchronized Plasmodium falciparum K1 assessed as parasite stage accumulation index at late ring stages at 10 uM treated at 18 hrs post-invasion for continuous duration of 36 hrs by automated image mining based cytological profiling assay; format: functional; in short: as §1
Plasmodium falciparum [27] = experiment: Antimalarial activity against tightly synchronized Plasmodium falciparum W2 assessed as parasite stage accumulation index at trophozoites stages at 10 uM treated at 30 hrs post-invasion for continuous duration of 36 hrs by automated image mining based cytological profiling assay; format: functional; in short: as §1
Plasmodium falciparum [28] = experiment: Antimalarial activity against tightly synchronized Plasmodium falciparum K1 assessed as parasite stage accumulation index at early ring stages at 10 uM treated at 6 hrs post-invasion for continuous duration of 36 hrs by automated image mining based cytological profiling assay; format: functional; in short: as §1
Plasmodium falciparum [29] = experiment: Antimalarial activity against tightly synchronized Plasmodium falciparum HB3 assessed as parasite stage accumulation index at schizonts stages at 10 uM treated at 6 hrs post-invasion for continuous duration of 36 hrs by automated image mining based cytological profiling assay; format: functional; in short: as §1
Plasmodium falciparum [30] = experiment: Antimalarial activity against tightly synchronized Plasmodium falciparum K1 assessed as parasite stage accumulation index at schizonts stages at 10 uM treated at 18 hrs post-invasion for continuous duration of 36 hrs by automated image mining based cytological profiling assay; format: functional; in short: as §1
Plasmodium falciparum [31] = experiment: Antimalarial activity against tightly synchronized Plasmodium falciparum W2 assessed as parasite stage accumulation index at schizonts stages at 10 uM treated at 30 hrs post-invasion for continuous duration of 36 hrs by automated image mining based cytological profiling assay; format: functional
Plasmodium falciparum [32] = experiment: Antimalarial activity against tightly synchronized Plasmodium falciparum W2 assessed as parasite stage accumulation index at late ring stages at 10 uM treated at 6 hrs post-invasion for continuous duration of 36 hrs by automated image mining based cytological profiling assay; format: functional
Plasmodium falciparum [33] = experiment: Antimalarial activity against tightly synchronized Plasmodium falciparum HB3 assessed as parasite stage accumulation index at schizonts stages at 10 uM treated at 18 hrs post-invasion for continuous duration of 36 hrs by automated image mining based cytological profiling assay; format: functional; in short: as §1

CC(C)C[C@H](NC(=O)[C@H]1O[C@@H]1C(=O)O)C(=O)NCCCCN=C(N)N [E-64]
Activity (Plasmodium falciparum [1]): 1.33
Activity (Plasmodium falciparum [2]): 2.07
Activity (Plasmodium falciparum [3]): 1.25
Activity (Plasmodium falciparum [4]): 3.15
Activity (Plasmodium falciparum [5]): 1.06
Activity (Plasmodium falciparum [6]): 0.8
Activity (Plasmodium falciparum [7]): 1.22
inhibition (Plasmodium falciparum [8]): Active
Activity (Plasmodium falciparum [9]): 1.32
Activity (Plasmodium falciparum [10]): 2.1
Activity (Plasmodium falciparum [11]): 1.15
Activity (Plasmodium falciparum [12]): 0.67
inhibition (Plasmodium falciparum [13]): Active
Activity (Plasmodium falciparum [14]): 0.5
inhibition (Plasmodium falciparum [15]): Active
Activity (Plasmodium falciparum [16]): 0.55
Activity (Plasmodium falciparum [17]): 1.45
inhibition (Plasmodium falciparum [18]): Active
inhibition (Plasmodium falciparum [19]): Active
Activity (Plasmodium falciparum [20]): 1.4
Activity (Plasmodium falciparum [21]): 1.78
Activity (Plasmodium falciparum [22]): 3.85
inhibition (Plasmodium falciparum [23]): Active
Activity (Plasmodium falciparum [24]): 0.76
Activity (Plasmodium falciparum [25]): 1.2
Activity (Plasmodium falciparum [26]): 0.39
Activity (Plasmodium falciparum [27]): 1.44
Activity (Plasmodium falciparum [28]): 1.69
Activity (Plasmodium falciparum [29]): 0.45
Activity (Plasmodium falciparum [30]): 2.11
Activity (Plasmodium falciparum [31]): 3
Activity (Plasmodium falciparum [32]): 0.91
Activity (Plasmodium falciparum [33]): 2.05
